Article PMC12024519 (Science Advances, 2025)

Legend:
AKT [1] = experiment: immunoblot of AKT phosphorylation in HEK293T cells; assay type: cell-based, Human; details: 0.1 μM, 0-6 h
SMARCA2/4 = experiment: immunoblot of SMARCA2/4 depletion; assay type: cell-based; details: 0.1 μM, 16 hours, MDA-MB-231
Summary of the method: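 Cells grown at 37°C, 5% CO2 with 10% FBS: MDA-MB-231 and MCF-7 in DMEM, BT-549 and T-47D in RPMI 1640. After washing in ice-cold PBS, cells were lysed in Triton (pH 7.4) or EBC (pH 7.5) buffer with protease and phosphatase inhibitors. Equal protein was resolved by SDS-PAGE, transferred to PVDF and probed with primary antibodies at 1:1000–1:10,000 in TBST/5% milk.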

[2] = system: BRD9 interaction with AKT1; experiment: co-immunoprecipitation of BRD9 and AKT1 in MDA-MB-231 cells; assay type: cell-based; details: 0.1 μM, 16 hours
Summary of the method: (§1)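 Cells grown in DMEM with 10% FBS, penicillin/streptomycin, at 37°C and 5% CO2; HEK293T transfected with Lipofectamine/Plus. Cells rinsed in ice-cold PBS and lysed in Triton buffer (40 mM Hepes pH 7.4, 150 mM NaCl, 1% Triton X-100) or EBC buffer (50 mM Tris pH 7.5, 0.5% NP-40) with protease/phosphatase inhibitors. 1000–3000 μg lysate incubated with agarose-conjugated antibody 3–4 h at 4°C; beads washed five times in NETN; SDS-PAGE immunoblot.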

H3K27me3 = experiment: immunoblot of H3K27me3; assay type: cell-based
MDA-MB-231 cells [3] = experiment: RT-qPCR of select common genes in MDA-MB-231 cells; assay type: cell-based; details: n = 3 biological replicates
EZH2 = experiment: AKT-mediated phosphorylation of EZH2, phospho-AKT substrate antibody; assay type: cell-based, Human; details: 5 μM I-BRD9, 16 h, HEK293T transfected with HA-EZH2
Summary of the method: as §1

BRD9-BD = experiment: in vitro biotin-peptide pull-down with GST-BRD9-BD; assay type: binding; details: immunoblot; for relative affinity of BRD9-BD for R391me2s vs H4R3me2s: biotin-labeled peptides, pull-down with GST-BRD9-BD
[4] = system: BRD9 and AKT1 interaction; experiment: co-immunoprecipitation of Myc-BRD9 and HA-AKT1 in HEK293T cells; assay type: cell-based, Human; details: 5 μM, 24 hours
AKT [5] = experiment: immunoblot of AKT activation; assay type: cell-based; details: 5 μM I-BRD9, MDA-MB-231, indicated times
Summary of the method: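 MDA-MB-231 cells kept in DMEM with 10% FBS, penicillin/streptomycin, 37°C, 5% CO2. After treatment, cells washed with ice-cold PBS and lysed in Triton or EBC buffer containing protease/phosphatase inhibitors. Protein quantified by Bio-Rad assay; equal lysate amounts run on SDS-PAGE and transferred to PVDF. Blots probed with pT308-AKT, pS473-AKT, pan-AKT, pGSK-3β and GSK-3β antibodies diluted 1:1000–1:10,000 in TBST/5% milk.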

MDA-MB-231 cells [6] = experiment: RNA-seq of treated MDA-MB-231 cells; assay type: cell-based, human; details: for shared down-regulated genes (I-BRD9 and ipatasertib) / shared up-regulated genes (I-BRD9 and ipatasertib): 5 μM I-BRD9 or 1 μM ipatasertib, Q value < 0.05; for hallmark gene sets significantly enriched among the 186 shared genes: MSigDB, genes shared by I-BRD9 and ipatasertib; for common down-regulated genes significantly marked by H3K27me3: of 116 genes common to I-BRD9 and ipatasertib, epidecodeR
AKT1 PH and KD domains = experiment: interaction of AKT1 PH and KD domains in HEK293T cells; assay type: cell-based, Human; details: 5 μM I-BRD9, 16 h
Tudor domain of SND1 = experiment: biotin-peptide pull-down with GST-SND1-Tudor; assay type: binding; details: compared to BRD9-BD, immunoblot
Tudor domain of SMN = experiment: biotin-peptide pull-down with GST-SMN-Tudor; assay type: binding; details: compared to BRD9-BD, immunoblot
BRD9-3Mut = experiment: biotin-peptide pull-down with Myc-BRD9-3Mut; assay type: binding; details: Myc-BRD9-3Mut from HEK293T WCL; immunoblot

For `Cc1ncsc1-c1ccc([C@H](C)NC(=O)[C@@H]2C[C@@H](O)CN2C(=O)[C@@H](NC(=O)CN2CCN(c3cc(-c4ccccc4O)nnc3N)CC2)C(C)(C)C)cc1` [AU-15330], the “AKT phosphorylation, AU-15330” value (AKT [1]) was “minor effects”, the “depletion of SMARCA2/4” value (SMARCA2/4) was “depletion of SMARCA2/4” and the “effect on BRD9 interaction with AKT1” value [2] was “minimal effects on BRD9 interaction with AKT1”. For the same compound, the “H3K27me3, AU-15330” value (H3K27me3; 0.1 μM, 0-6 h, HEK293T) was “minor effects”.
For `Nc1cc(C(F)(F)F)c(-c2cc(N3CCOCC3)nc(N3CCOCC3)n2)cn1` [BKM120], the “H3K27me3 level, BKM120” value (H3K27me3; 0, 1, 5 μM, 16 h, MDA-MB-231) was “elevated”.
With `CC[C@H](C)n1cc(C)c2c(C(=O)NCc3c(C)cc(C)[nH]c3=O)cc(-c3ccc(N4CCNCC4)nc3)cc21` [GSK126] the “transcription of common genes of BRD9 and AKT” value (MDA-MB-231 cells [3]; 5 μM GSK126, 48 hours) was “increased the transcription of common genes of BRD9 and AKT”, the “effect on H3K27me3 elevation caused by loss of BRD9” value (H3K27me3; 5 μM GSK126, 16 h, MDA-MB-231, sgBRD9) was “completely blocked” and the “effect on I-BRD9-enhanced H3K27me3” value (H3K27me3; GSK126 with I-BRD9, 16 h, MDA-MB-231 (fig. S6D)) was “suppressed”.
`CCn1cc(-c2cccc(C(F)(F)F)c2)c2sc(C(=N)NC3CCS(=O)(=O)CC3)cc2c1=O` [I-BRD9] was tested, and the “AKT-mediated phosphorylation of EZH2” value (EZH2) was “largely blocked AKT-mediated phosphorylation of EZH2”, the “effect on AKT1-R391me2s peptide binding of BRD9-BD in vitro” value (BRD9-BD; 5 μM I-BRD9, pull-down) was “blocked the AKT1-R391me2s peptide binding of BRD9-BD in vitro” and the “effect on BRD9 and AKT1 interaction in cells” value [4] was “markedly impaired BRD9 and AKT1 interaction in cells”. The “mRNA of shared genes in hallmark pathways, I-BRD9” value (MDA-MB-231 cells [3]; 5 μM I-BRD9, 16 hours) was “transcriptionally repressed”, the “AKT activation, I-BRD9” value (AKT [5]) was “diminished AKT activation in a time-dependent manner” and the “shared down-regulated genes (I-BRD9 and ipatasertib)” value (MDA-MB-231 cells [6]; 16 hours) was 116 genes. The “shared up-regulated genes (I-BRD9 and ipatasertib)” value (MDA-MB-231 cells [6]; 16 hours) was 70 genes, the “hallmark gene sets significantly enriched among the 186 shared genes” value (MDA-MB-231 cells [6]) was “Nine” and the “common down-regulated genes significantly marked by H3K27me3” value (MDA-MB-231 cells [6]) was “Seventy-five”. The “interaction between PH and KD domains, I-BRD9” value (AKT1 PH and KD domains) was “enhance the interaction between the PH and KD domains”, the “H3K27me3, I-BRD9 combined with AKT1 depletion” value (H3K27me3; 5 μM I-BRD9, 16 h, AKT1-depleted MDA-MB-231) was “did not further induce H3K27me3” and the “H3K27me3 induction by I-BRD9 upon overexpression of myr-AKT1” value (H3K27me3; 5 μM I-BRD9, 16 h, MDA-MB-231 stably expressing Myr-AKT1 (fig. S6J)) was “largely suppressed H3K27me3 induction”. The “H3K27me3 signal, I-BRD9” value (H3K27me3; MDA-MB-231 (Fig. 5D) and MDA-MB-436 (0, 1, 5 μM, fig. S6C), 16 h) was “markedly enhanced H3K27me3 signal”.
`O=c1cc(N2CCOCC2)oc2c(-c3ccccc3)cccc12` [LY294002] was tested, and the “H3K27me3 level, LY294002” value (H3K27me3; 0, 10, 20 μM, 16 h, MDA-MB-231) was “elevated”.
For `CC(C)NC[C@@H](C(=O)N1CCN(c2ncnc3c2[C@H](C)C[C@H]3O)CC1)c1ccc(Cl)cc1` [ipatasertib], the “mRNA of shared genes in hallmark pathways, ipatasertib” value (MDA-MB-231 cells [3]; 1 μM ipatasertib, 16 hours) was “transcriptionally repressed”, the “share of AKT-down-regulated genes that are common with I-BRD9” value (MDA-MB-231 cells [6]; 1 μM ipatasertib, 16 hours) was 59% and the “share of AKT-up-regulated genes that are common with I-BRD9” value (MDA-MB-231 cells [6]; 1 μM ipatasertib, 16 hours) was 32%. The “shared down-regulated genes (I-BRD9 and ipatasertib)” value (MDA-MB-231 cells [6]; 16 hours) was 116 genes, the “shared up-regulated genes (I-BRD9 and ipatasertib)” value (MDA-MB-231 cells [6]; 16 hours) was 70 genes and the “hallmark gene sets significantly enriched among the 186 shared genes” value (MDA-MB-231 cells [6]) was “Nine”. For the same compound, the “common down-regulated genes significantly marked by H3K27me3” value (MDA-MB-231 cells [6]) was “Seventy-five” and the “H3K27me3 level, ipatasertib” value (H3K27me3; 0, 1, 5 μM, 16 h, MDA-MB-231) was “elevated”.
In the case of “Biotin-Ahx-GLLKKDPKQ(Rme2s)LGGGSEDA [R391me2s]”, the “binding of Tudor domain of SND1 to R391me2s” value (Tudor domain of SND1) is reported as “much weaker or no binding”, the “binding of Tudor domain of SMN to R391me2s” value (Tudor domain of SMN) is reported as “much weaker or no binding” and the “relative affinity of BRD9-BD for R391me2s vs H4R3me2s” value (BRD9-BD) is reported as “greater affinity for R391me2s than H4R3me2s”. For the same compound, the “binding of BRD9-3Mut to AKT1-R391me2s peptide” value (BRD9-3Mut) was “incapable of binding”.
“H4R3me2s: Biotin-H4R3me2s peptide, ANASPEC AS-65424” was tested, and the “relative affinity of BRD9-BD for R391me2s vs H4R3me2s” value (BRD9-BD) was “greater affinity for R391me2s than H4R3me2s”.
